From ChEMBL document CHEMBL3352408, “Karwinaphthopyranones from the fruits of Karwinskia parvifolia and their cytotoxic activities” (J Nat Prod, 2014)

Columns and labels:
HeLa = experiment: Cytotoxicity against human HeLa cells after 72 hrs by MTT assay; type: functional, cell-based
How it was run: (§1)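 MTT read-out of cell viability, with etoposide as positive control. Cell origins: A549, human lung carcinoma; HeLa, cervical cancer; ZR-7530, breast cancer; HCT-15, colon cancer; U373, brain cancer; Hep G2, liver cancer. Potency reported as half-maximal growth inhibitory concentration (IC50).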

[1] = Cytotoxicity against human HCT15 cells after 72 hrs by MTT assay; type: functional, cell-based; details: HCT-15, 72 h; how it was run: as §1
A549 = experiment: Cytotoxicity against human A549 cells after 72 hrs by MTT assay; type: functional, cell-based; details: A549, 72 h; how it was run: as §1
[2] = Cytotoxicity against human ZR-7530 cells after 72 hrs by MTT assay; type: functional, cell-based; details: ZR-75-30, 72 h; how it was run: as §1
HepG2 = experiment: Cytotoxicity against human HepG2 cells after 72 hrs by MTT assay; type: functional, cell-based; details: HepG2, 72 h; how it was run: as §1
[3] = Cytotoxicity against human U373 cells after 72 hrs by MTT assay; type: functional, cell-based, U-373MG ATCC; details: U373 MG; how it was run: as §1

Compound	IC50 (HeLa)	IC50 [1]	IC50 (A549)	IC50 [2]	IC50 (HepG2)	IC50 [3]
COc1cccc2c1C(=O)C1=C(C[C@H](C)O[C@@H]1C)C2(OC)c1ccc2cc3c(c(O)c2c1O)C(=O)C[C@@](C)(O)C3 (stereo partly specified)	> 10 µM	4.6 µM	> 10 µM	5.5 µM	4.6 µM	> 10 µM
COc1cc(OC)c2c(O)c(C(C)=O)c(C)cc2c1	> 10 µM	> 10 µM	> 10 µM	> 10 µM	9.6 µM	> 10 µM
C[C@@]1(O)CC(=O)c2c(cc3ccc(-c4c5c(c(O)c6c(O)cccc46)C(=O)C[C@@](C)(O)C5)c(O)c3c2O)C1	4.9 µM	4.9 µM	> 10 µM	5.8 µM	> 10 µM	> 10 µM
Cc1cc(O)c2c(c1)Cc1ccc(C3c4cccc(O)c4C(=O)c4c(O)cc(C)cc43)c(O)c1C2=O (stereo unspecified)	> 10 µM	> 10 µM	> 10 µM	9.6 µM	> 10 µM	> 10 µM
COc1cc(C)cc2c1C(=O)c1c(O)cccc1C2=O	> 10 µM	> 10 µM	> 10 µM	> 10 µM	9.3 µM	> 10 µM
COc1cc([C@@H]2c3cc4c(cc3[C@@H](O[C@@H]3O[C@@H]5CO[C@@H](C)O[C@H]5[C@H](O)[C@H]3O)[C@H]3COC(=O)[C@H]23)OCO4)cc(OC)c1O [ETOPOSIDE]	3.4 µM	4.6 µM	9.3 µM	2.5 µM	3.6 µM	8.5 µM
